# CYP2C9 inhib = human CYP2C9 inhibition; inhibition, % at 5 µM; 96,000 tested, 20% active; P11712; CYP2C9 Supersomes, luciferin-H conversion, luminescence; AID 777;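 active = blocking of liver enzyme CYP2C9 beyond about 50% at 5 µM, limit read from the data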
# Target sequence (P11712 whole entry, looked up): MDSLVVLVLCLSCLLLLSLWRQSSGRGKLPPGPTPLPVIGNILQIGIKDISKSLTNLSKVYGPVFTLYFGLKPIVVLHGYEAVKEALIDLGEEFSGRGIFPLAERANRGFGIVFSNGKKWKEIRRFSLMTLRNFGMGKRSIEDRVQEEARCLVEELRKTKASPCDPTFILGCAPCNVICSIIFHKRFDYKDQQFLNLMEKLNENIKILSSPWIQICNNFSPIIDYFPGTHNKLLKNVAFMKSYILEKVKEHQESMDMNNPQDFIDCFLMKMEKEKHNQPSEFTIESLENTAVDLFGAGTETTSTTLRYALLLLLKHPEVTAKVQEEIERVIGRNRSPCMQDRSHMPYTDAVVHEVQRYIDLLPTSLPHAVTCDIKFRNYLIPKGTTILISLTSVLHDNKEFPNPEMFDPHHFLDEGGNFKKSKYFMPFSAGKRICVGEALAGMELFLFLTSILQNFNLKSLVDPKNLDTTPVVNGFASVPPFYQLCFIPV
# CYP2C9 activ = CYP2C9 (human) activation; recombinant CYP2C9, luciferin-H conversion, luminescence; stronger effect = higher value; factor 1 = untreated enzyme, 0 = blocked; activation factor at 5 µM; 96,000 tested, 1.4% active; AID 1024;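 active = activation factor of 2 or more for CYP2C9 at a 5 µM dose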
# tolC growth inh = blocks growth of E. coli BW25113 tolC mutant; OD615; growth inhibition, % at 10 µM (by protocol); 65,000 tested, 2.2% active;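 active = growth inhibition at or above a cutoff equal to the mean over every tested compound plus 3 SD, cut at about 60% in these data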;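 note: growth measured after 20 h incubation at 37 °C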
#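 Material: E. coli BW25113 ΔtolC::kan, tolC deletion mutant strain. Measure: percent growth inhibition. Schedule: 37 °C, 20 h exposure. Doses: single-point testing at 10 µM. Signal: A615 absorbance measurement. Buffer or medium: kanamycin-containing LB broth (50 µg/mL).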
# E coli WT exp = E. coli BW25113 growth inhibition, expanded screen; 98,000 tested, 0.15% active; AID 710; OD600 absorbance; growth inhibition, % at 100 µM;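 active = growth inhibition above about 50% at one test dose, limit read from the data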;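 note: growth measured after 20 h incubation at 37 °C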
# CYP2C19 act = cytochrome P450 2C19 (human) activation. recombinant CYP2C19, luciferin-H EGE luminescence; stronger effect = higher value; 0 = fully inhibited enzyme, 1 = untreated enzyme. 96,000 tested, under 10 active. P33261. activation factor at 5 µM;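 active = activation factor of at least 2 at 5 µM in the primary screen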
# CYP2C19 inhib = human CYP2C19 inhibition; P33261; AID 778; CYP2C19 Supersomes, luciferin-H EGE luminescence, 30 min; 96,000 tested, 21% active; inhibition, % at 5 µM;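 active = CYP2C19 inhibition above a set limit at 5 µM in the primary screen, cut at about 50% in these data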
# Numbers stand for hits; n = inactive; x = no result shown. Only some compounds are listed: those with a hit (about 29% of all), similar ones and a draw of the others.
SMILES,CYP2C9 inhib,CYP2C9 activ,tolC growth inh,E coli WT exp,CYP2C19 act,CYP2C19 inhib
CCc1ccc(N2C(=O)c3ccc4c5c(ccc(c35)C2=O)CC4)cc1,n,n,x,n,n,n
COc1ccc(C2N3CC4(C)CN2CC(C)(C3)C4O)cc1 (stereo unspecified),n,n,n,n,n,n
COc1ccc(/C=N/O)cc1COc1ccc(NC(C)=O)cc1,x,x,n,n,x,x
CCc1nn(C(C)C(=O)NCCc2ccc(OC)c(OC)c2)c(=O)c2cc3occc3n12 (stereo unspecified),n,n,n,n,n,n
CN1/C(=C\C=Nc2ccccc2)C(C)(C)c2ccccc21,n,n,x,n,n,n
CCOC(=O)N1CCC(Nc2cc(C)nc3c(-c4ccccc4OC)c(C)nn23)CC1,79,n,n,n,n,84
Cc1c(O)c(CN2CCCC2)cc2c3c(c(=O)oc12)CCC3,52,n,n,n,n,n
O=C1CC(c2ccc3c(c2)OCO3)c2cc3c(cc2N1)OCCO3 (stereo unspecified),91.4,n,n,n,n,78.1
COc1ccc(CN2CCCC2C(=O)Nc2ccc(OC)c(OC)c2)cc1OC (stereo unspecified),n,n,n,n,n,54
O=C1CCCc2nc3nc4ccccc4n3cc21,n,n,93,n,n,n
COc1ccc2nc(NC(=O)CSc3nccc(C)n3)sc2c1,n,n,x,n,n,n
CCC(c1nnnn1C(C)(C)CC)N(CCCN1CCOCC1)Cc1cc2cccc(C)c2[nH]c1=O (stereo unspecified),n,n,x,n,n,n
CN1CCN(C(c2cccc(C(F)(F)F)c2)c2nnnn2Cc2ccccc2)CC1 (stereo unspecified),n,n,n,n,n,52
O=C(Cc1ncc(C(F)(F)F)cc1Cl)Nc1ccc(F)cc1,n,n,x,n,n,91
COc1ccc(S(=O)(=O)N2CCC(C(=O)NCC3CCCO3)CC2)cc1 (stereo unspecified),n,n,x,n,n,n
O=S1(=O)CC(NCc2ccccc2)C(Nc2ccccc2)C1 (stereo unspecified),n,n,n,n,n,86
CC(C)CNC(=O)c1ccccc1NC(=O)Nc1ccccc1,52,n,x,n,n,n
C=CCn1c(SCC(=O)Nc2ccc(C)cc2C)nnc1-c1cccnc1,87,n,n,n,n,n
COc1ccc(N2CCN(C(=O)CSc3ccccc3N)CC2)cc1,69,n,n,n,n,58
CN(CC(CC(=O)Nc1nncs1)c1ccccc1)S(=O)(=O)c1ccccc1 (stereo unspecified),54.1,n,n,n,n,89.8
O=C(c1cccc(C(F)(F)F)c1)N1CCN(C2CCCCC2)CC1,n,n,n,n,n,n
O=C1C2ON(c3ccccc3)C(c3ccccn3)C2C(=O)N1c1ccc(Br)cc1 (stereo unspecified),74,n,n,n,n,n
O=C1CC(C2CCCO2)C(=O)N1Cc1ccccc1 (stereo unspecified),n,n,n,n,n,n
CC(=O)N1N=C(c2cccc(Cl)c2)OC1c1ccc(C(C)C)cc1 (stereo unspecified),88,n,x,n,n,83
CCOC(=O)N1CCN(C(=O)c2c(O)c3cccc4c3n(c2=O)CC4)CC1,n,n,n,n,n,n
SMILES,CYP2C9 inhib,CYP2C9 activ,tolC growth inh,E coli WT exp,CYP2C19 act,CYP2C19 inhib
CC(C)C1O/C(=N/C(=O)Nc2ccc(Cl)c(Cl)c2)NC1=O (stereo unspecified),n,n,98,53,n,n
COC(=O)c1ccc(OCCN2C3=NCCN3c3ccccc32)cc1,n,n,n,n,n,n
O=c1[nH]c2cc3c(cc2cc1CN(Cc1cccnc1)Cc1nnnn1Cc1ccco1)OCCO3,n,n,x,n,n,n
C=CCn1cc(/C=N\NC(=O)c2cc3c(ccc4ccccc43)o2)c2ccccc21,62,n,x,n,n,n
COc1ccccc1OCCSc1nc2ccccc2c(=O)[nH]1,n,n,n,n,n,59
O=C(Nc1cc(Oc2ccccc2)cc([N+](=O)[O-])c1)C12CC3CC(C1)CC(n1cnc(Cl)n1)(C3)C2,68.5,n,x,n,n,53.7
Cc1cc(Cl)ccc1OCC(=O)N1C(C)CCCC1C (stereo unspecified),n,n,n,n,n,n
O=c1[nH]c(NCCO)nc2c1C1(CCCC1)Cc1ccccc1-2,n,n,x,n,n,n
Cc1nc2c(Br)c3nc(C(F)(F)F)[nH]c3c(Br)c2[nH]1,n,n,n,n,n,n
O=C1OCCC1Sc1nc2ccccc2s1 (stereo unspecified),n,n,n,n,n,62
CN(C(=S)NC1=CCS(=O)(=O)C1)C1CCCCC1,n,n,x,n,n,n
O=[N+]([O-])c1ccc(Sc2nccn2Cc2ccccc2)c([N+](=O)[O-])c1,n,n,x,n,n,51
COc1ccc(C(=O)NC(=S)NCCO)cc1Br,n,n,x,n,n,n
CC(C)CC(C(=O)NCc1ccccn1)N1C(=O)c2ccccc2C1=O (stereo unspecified),n,n,n,n,n,71
Cc1cc(C)c(C(N)=O)c(NCCc2ccccc2)n1,n,n,n,n,n,56.2
COc1c(Cl)ccc(Cl)c1C(=O)OCC(=O)O,n,n,n,x,n,n
CC(=O)c1ccc(NC(=O)CN2C(=O)COc3ccc(Cl)cc32)cc1,n,n,n,n,n,75
CC(Nc1ccc(Br)cc1)C(=O)N/N=C/c1ccccc1OCc1ccccc1 (stereo unspecified),95,n,x,n,n,89
O=C(Nc1sc2c(c1C(=O)NC1CC1)CCCCCC2)c1ccco1,n,n,n,n,n,n
Cc1ccnc(NC2c3ccccc3C(=O)N2Cc2ccccc2Cl)c1 (stereo unspecified),n,n,n,n,n,n
CSc1ccccc1NC(=O)CN(Cc1ccccc1)S(C)(=O)=O,n,n,n,n,n,n
Cc1cc(C)c(C(=O)CSc2nnc(-c3cccnc3)n2C)c(C)c1,n,n,x,n,n,n
O=C(CCn1c(SCC(=O)NCc2ccco2)nc2ccccc2c1=O)NCCc1ccccc1,85,n,n,n,n,77
O=S(=O)(Nc1nc2ccccc2[nH]1)c1ccc(Cl)cc1,n,n,n,n,n,58
CC(=O)c1c(C)[nH]c(C(=O)Nc2c(C)n(C)n(-c3ccccc3)c2=O)c1C,n,n,n,x,n,n
COc1ccc(OC)c(C(c2nnnn2C2CCCC2)N2CCN(c3ccccc3)CC2)c1 (stereo unspecified),82,n,n,n,n,90
Cc1ccccc1N(CC(=O)N/N=C/c1ccccc1Cl)C(=O)c1ccccc1,n,n,x,n,n,n
O=C(NNC1CC(=O)N(c2ccc3c(c2)OCCO3)C1=O)c1ccccc1 (stereo unspecified),n,n,x,n,n,n
